Measured values as given in PMC5041297 (Clinical cancer research : an official journal of the …, 2016).
Like-named read-outs stand apart in the source and are kept apart here.

Columns and labels:
PARP = conditions: cited from earlier work
purified kinases = conditions: cited from earlier work; for inhibition of certain kinases: high concentrations, cell-free conditions
[1] = tested on: MPN erythroid and myeloid progenitors; assay: Colony forming assay, mononuclear cells from MPN patients; type: cell-based, human; conditions: for IC50: Homo sapiens
Procedure, shortened: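 Peripheral-blood mononuclear cells from patients, Ficoll-Hypaque purified, washed into RPMI 1640 and mixed with methylcellulose medium containing PARP inhibitor (0, 0.5, 1, 2.5, 5, 10, 20 μM or 0, 0.25, 0.5, 1, 2, 5 μM; DMSO 0.1%). 1–5 × 10^5 cells per plate, 2–4 replicate plates, 37 °C, 5% CO2. Colonies (>40 cells) scored at 10–14 days (some CMMoL at 5–7 days). IC50 is 50% of diluent-control colonies, from linear regression after exponential transformation.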

Row | IC50 ([1]; read-out: IC50 values averaging, CML samples) | IC50 ([1]; read-out: IC50 values averaging, CMMoL samples) | IC50 ([1]; read-out: mean IC50, JAK2V617F mutated samples) | IC50 ([1]; read-out: veliparib IC50s, 5 of 16 individual JAK2 mutated samples) | IC50 lower in MPN samples with impaired RAD51 foci formation compared to those without ([1]; on average, p = 0.028) | SMILES | more potent in vitro (olaparib relative to veliparib) (PARP) | off-target kinase inhibitory activity (purified kinases) | inhibition of certain kinases (purified kinases) | IC50 lower in MPN samples than in normal controls ([1]; average, MPN samples vs normal controls, P<0.0001)
1 |  |  |  |  |  | O=C(c1cc(Cc2n[nH]c(=O)c3ccccc23)ccc1F)N1CCN(C(=O)C2CC2)CC1 [Olaparib] | roughly 10 fold | lacks this off-target kinase inhibitory activity |  | 
2 |  |  |  |  |  | CN(C)CC(=O)Nc1ccc2[nH]c(=O)c3ccccc3c2c1 [PJ-34] |  |  | might also inhibit certain kinases | 
3 | 3 µM | 3 µM | 5.7 µM | < 2 µM | 3 fold | C[C@]1(c2nc3c(C(N)=O)cccc3[nH]2)CCCN1 [Veliparib] |  |  | might also inhibit certain kinases | 4 fold
